Results on 32 compounds are retold here after ChEMBL document CHEMBL1649410, “Discovery of 7-N-piperazinylthiazolo[5,4-d]pyrimidine analogues as a novel class of immunosuppressive agents with in vivo biological activity” (J Med Chem, 2011).

pIC50: −log10 of the molar value.

The subject of one series is Lymphocyte. In words: Immunosuppressive activity in peripheral blood lymphocytes isolated from two individuals assessed as proliferation using [methyl-3H]thymidine by mixed lymphocyte reaction assay. To be noted: Homo sapiens. It counts as functional, cell-based. The method, boiled down: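 Human PBMCs from heparinized blood of healthy donors, isolated over Lymphoprep, 1.6 × 10⁶ cells/mL in RPMI-1640 with 10% heat-inactivated FCS. Stimulators: RPMI1788 cells given 30 μg/mL mitomycin C, 20 min, 37 °C, washed, 0.6 × 10⁶ cells/mL. Cells mixed with diluted compound, 5 days at 37 °C in 5% CO₂. 1 μCi (methyl-³H)thymidine added for last 18 h; harvested, cpm counted. IC₅₀ from two independent experiments (mean).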
As a reminder, the pIC50 is the IC50 on a negative log10 scale, so that one unit is a factor of ten. Take `Nc1nc(N2CCN(C(=O)COc3ccc(Cl)cc3)CC2)c2sc(-c3ccc(F)cc3)nc2n1`: the pIC50 is under 5.00.
The same measure, in the same setting: the value for `Nc1nc(N2CCNCC2)c2nc(-c3ccc(F)cc3)sc2n1` was 5.37; that for `Nc1nc(N2CCN(C(=O)COc3ccc(Cl)cc3)CC2)c2nc(-c3ccc(F)cc3)sc2n1` was 6.31.
The same measure, in the same setting: the value for `CC(C)(Oc1ccc(Cl)cc1)C(=O)N1CCN(c2nc(N)nc3sc(-c4ccc(F)cc4)nc23)CC1` was under 5.00; that for `Cc1ccc(NC(=O)N2CCN(c3nc(N)nc4sc(-c5ccc(F)cc5)nc34)CC2)cc1` was 6.15; that for `Cc1cccc(NC(=O)N2CCN(c3nc(N)nc4sc(-c5ccc(F)cc5)nc34)CC2)c1` was 6.52.
On the same count and under the same terms, the result for `Nc1nc(N2CCN(S(=O)(=O)c3ccccc3)CC2)c2nc(-c3ccc(F)cc3)sc2n1` reads under 5.00.
On to `Nc1nc(N2CCN(C(=O)OCc3ccccc3)CC2)c2nc(-c3ccc(F)cc3)sc2n1`, for which the pIC50 was 5.31.
`CCCCCN1CCN(c2nc(N)nc3sc(-c4ccc(F)cc4)nc23)CC1`: the pIC50 was under 5.00.
The same measure, in the same setting: the value for `Nc1nc(N2CCN(Cc3ccccc3)CC2)c2nc(-c3ccc(F)cc3)sc2n1` was under 5.00; that for `Cc1cccc(N2CCN(c3nc(N)nc4sc(-c5ccc(F)cc5)nc34)CC2)c1` was under 5.00; that for `Nc1nc(N2CCN(C(=O)COc3ccc(Cl)cc3)CC2)c2nc(-c3ccc(F)cc3)oc2n1` was 5.52.
The same measure, in the same setting: the result for `Nc1nc(N2CCN(C(=O)COc3ccc(Cl)cc3)CC2)c2nc(-c3ccc(F)cc3)[nH]c2n1` reads 6.10; that for `Nc1nc(N2CCN(C(=O)COc3ccc(Cl)cc3)CC2)c2cc(-c3ccc(F)cc3)sc2n1`, 6.15.
`Nc1nc(N2CCN(C(=O)COc3ccc(Cl)cc3)CC2)c2nc(Cc3ccc(F)cc3)sc2n1`: the pIC50 was 6.15.
On the same count and under the same terms, the result for `CC(c1ccc(F)cc1)c1nc2c(N3CCN(C(=O)COc4ccc(Cl)cc4)CC3)nc(N)nc2s1` (centres undefined) reads 5.36.
The same measure, in the same setting: the value for `Nc1nc(N2CCN(C(=O)COc3ccc(Cl)cc3)CC2)c2nc(CCc3ccc(F)cc3)sc2n1` was 5.36; that for `Nc1nc(N2CCN(C(=O)COc3ccc(Cl)cc3)CC2)c2nc(CCOc3ccc(F)cc3)sc2n1` was 5.45; that for `Nc1nc(N2CCN(C(=O)COc3ccc(Cl)cc3)CC2)c2nc(CCCCc3ccc(F)cc3)sc2n1` was 6.04.
Same read-out and setting: the result for `CCCCCc1nc2c(N3CCN(C(=O)COc4ccc(Cl)cc4)CC3)nc(N)nc2s1` reads 6.16; that for `Cc1ccc(-c2nc3c(N4CCN(C(=O)COc5ccc(Cl)cc5)CC4)nc(N)nc3s2)cc1`, 6.46; that for `Nc1nc(N2CCN(C(=O)COc3ccc(Cl)cc3)CC2)c2nc(-c3ccc(Cl)cc3)sc2n1`, 6.57.
For `Nc1nc(N2CCN(C(=O)COc3ccc(Cl)cc3)CC2)c2nc(-c3ccncc3)sc2n1`, the pIC50 is 7.40.
Turning to `Nc1nc(N2CCN(C(=O)COc3ccc(Cl)cc3)CC2)c2nc(-c3cccnc3)sc2n1`, the pIC50 is 7.30.
Turning to `Nc1nc(N2CCN(C(=O)COc3ccc(Cl)cc3)CC2)c2nc(-c3ccccn3)sc2n1`, the pIC50 was 6.64.
On the same count and under the same terms, the result for `Nc1nc(N2CCN(C(=O)COc3ccccc3)CC2)c2nc(-c3ccc(F)cc3)sc2n1` reads 7.05.
Same read-out and setting: the value for `Nc1nc(N2CCN(C(=O)COc3ccc(F)cc3)CC2)c2nc(-c3ccc(F)cc3)sc2n1` was 7.15; that for `Nc1nc(N2CCN(C(=O)COc3ccc(Br)cc3)CC2)c2nc(-c3ccc(F)cc3)sc2n1` was 6.42; that for `COc1ccc(OCC(=O)N2CCN(c3nc(N)nc4sc(-c5ccc(F)cc5)nc34)CC2)cc1` was 7.40.
Still for that read-out and setting: the result for `Nc1nc(N2CCN(C(=O)COc3ccc(F)cc3)CC2)c2nc(-c3cccnc3)sc2n1` reads 7.92; that for `COc1ccc(OCC(=O)N2CCN(c3nc(N)nc4sc(-c5cccnc5)nc34)CC2)cc1`, 7.92.

In the next series the test system is Mus musculus. In words: Suppression of cardiac allograft rejection of C57BL/6 mouse to BALB/c mouse assessed as surviving days at 40 mg/kg, po treatment started from day of transplantation for 30 days by immunosuppressive assay. It counts as functional.
Conditions: not given
The gist of the method:
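Female mice aged 8-10 weeks and weighing 20-25 g. Donors were inbred C57BL/6 (H-2b) and recipients Balb/c (H-2d). Animals were randomly allocated and dosed by daily gavage in 30% 2-hydroxypropyl-β-cyclodextrin. […] Each graft was scored as surviving days, compared with vehicle by Student t test.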
For the compound `Nc1nc(N2CCN(C(=O)COc3ccc(Cl)cc3)CC2)c2nc(-c3cccnc3)sc2n1`, the Survival was over 17 days.
Still for that read-out and setting: the value for `C/C=C/C[C@@H](C)[C@@H](O)[C@H]1C(=O)N[C@@H](CC)C(=O)N(C)CC(=O)N(C)[C@@H](CC(C)C)C(=O)N[C@@H](C(C)C)C(=O)N(C)[C@@H](CC(C)C)C(=O)N[C@@H](C)C(=O)N[C@H](C)C(=O)N(C)[C@@H](CC(C)C)C(=O)N(C)[C@@H](CC(C)C)C(=O)N(C)[C@@H](C(C)C)C(=O)N1C` [CYCLOSPORINE] was over 30 days.

The test system of another series is Mus musculus. Nature of the series: Toxicity in BALB/c mouse during cardiac allograft from C57BL/6 mouse at 40 mg/kg, po treatment started from day of transplantation for 30 days. It counts as organism-based. On the set-up: dose 40 mg/kg, route oral. The conditions noted are these: in vivo, 720 h. The gist of the method: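 Female mice aged 8-10 weeks, 20-25 g: C57BL/6 (H-2^b) donors, Balb/c (H-2^d) recipients. Recipients randomized to groups. Dosing 40 (mg/kg)/day by daily gavage. Vehicle 30% 2-hydroxypropyl-β-cyclodextrin given alone to controls (n = 6). […] Graft survival recorded in days. Student t test against vehicle group.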
On to `Nc1nc(N2CCN(C(=O)COc3ccc(Cl)cc3)CC2)c2nc(-c3cccnc3)sc2n1`, for which the Activity entry is listed as “Non-toxic”.
